Published values collected from several papers.
Target: Tyrosine-protein kinase Fes/Fps (FES, Homo sapiens, UniProt P07332)

Compound	observed	action	method	cell line	concentration	measurement	value
COc1cc2nccc(Oc3ccc(NC(=O)c4c5n(n(-c6ccc(F)cc6)c4=O)CCCC5)cc3)c2cc1OC	enzyme activity	inhibitor	–	–	0.1 µM	inhibition	-3%
COc1ccc2c(c1)O[C@H](c1ccc(OC)c(OC)c1)C[C@@H]2NC(=O)C1(c2ccc3c(c2)OC(F)(F)O3)CC1	cell-free assay	–	competition with immobilised ligand	–	1 µM	remaining binding	97%
CN1CC(Oc2cnc(C#N)cc2-c2ccn3nc(NC(=O)C4CC4)cc3c2)C1	enzyme activity	inhibitor	–	–	1 µM	inhibition	8%
COc1cc(Cl)c(C(=O)N[C@@H](CN[C@H]2CC[C@@H](N)CC2)Cc2ccc(C#N)cc2)cc1-c1ccc(CN[C@H](C)c2ccc(C)cc2)o1	enzyme activity	inhibitor	–	–	1 µM	remaining activity	94%
CSc1cccnc1N1CCN(Cc2nc3ccccc3[nH]2)CC1	cell-free assay	–	competition with immobilised ligand	–	1 µM	remaining binding	98%
Cc1ccc(NC(=O)c2ccc(C)c(C(F)(F)F)c2)cc1C#Cc1nn(C2CCC(O)CC2)c2ncnc(N)c12 (centres unmarked)	cell-free assay	–	–	–	10 µM	remaining signal	34%
CCCOc1ccc(OC)c(F)c1C(=O)c1ccc(C(=O)N[C@@H]2CNC[C@H]2NC(=O)c2ccc3[nH]ncc3c2)cc1	enzyme activity	inhibitor	–	–	10 µM	remaining activity	79%
COc1ccc2c(O[C@@H]3C[C@H]4C(=O)N[C@]5(C(=O)O)CC5/C=C\CCCCC[C@H](NC(=O)OC5CCCC5)C(=O)N4C3)cc(-c3csc(NC(=O)C(C)C)n3)nc2c1C (some centres unmarked)	cell-free assay	–	competition with immobilised ligand	–	1 µM	remaining binding	100%
Cc1ccc(C(=O)NCc2ccsc2)cc1C#Cc1cn(C(C)C)c2ncnc(N)c12	enzyme activity	inhibitor	–	–	1 µM	activity vs control	93%
O=C(Nc1cnn(-c2csc(C(=O)NC3COC3)c2)c1)Nc1c(F)cccc1Cl	enzyme activity	inhibitor	–	–	5 µM	remaining activity	87.8%
COc1cc2ncnc(Nc3ccc(Oc4ccccc4)c(C)c3C)c2cc1OC	enzyme activity	inhibitor	–	–	1 µM	inhibition	7%
CNc1cc(Oc2cc(C(=O)Nc3cc(N4CCN(C)CC4)cc(C(F)(F)F)c3)ccc2C)ncn1	target engagement in cells	inhibitor	chemoproteomics	Huh-7	1 µM	inhibition	-21.4%
O=C1NC(=O)c2cc(Nc3ccc(F)cc3)c(Nc3ccc(F)cc3)cc21	cell-free assay	–	–	–	0.5 µM	remaining signal	99.5%
O=c1nc(-c2ccccn2)sc2ccccc12	cell-free assay	–	competition with immobilised ligand	–	1 µM	remaining binding	100%
Cc1ccc(NC(=O)c2ccc(CN3CCN(C)CC3)cc2)cc1Nc1nccc(-c2cncc(-c3oncc3C)c2)n1	enzyme activity	inhibitor	–	–	0.5 µM	remaining activity	≤ 50%
CNC(=O)c1cc(Oc2ccc(NC(=O)Nc3ccc(Cl)c(C(F)(F)F)c3)cc2)ccn1	cell-free assay	–	–	–	0.5 µM	remaining signal	104%
CC(C)(O)[C@H]1CC[C@H](Nc2ccc3ncc(-c4cccc(C(F)(F)F)c4)n3n2)CC1	enzyme activity	inhibitor	–	–	1 µM	remaining activity	95.4%
CC(C)(C)c1nc2c(s1)c1nc(N)ncc1c1ccc(NS(=O)(=O)c3c(F)cccc3F)c(F)c12	enzyme activity	inhibitor	radiometric	–	1 µM	remaining activity	93%
CN(c1ccnc(CNc2nc(Nc3ccc4c(c3)CC(=O)N4)ncc2C(F)(F)F)n1)S(C)(=O)=O	cell-free assay	–	competition with immobilised ligand	–	1 µM	remaining binding	74%
CNCc1ccc(-c2cc(-c3nc(-c4ccc(S(=O)(=O)C(C)C)cc4)cnc3N)on2)cc1	enzyme activity	inhibitor	–	–	2 µM	inhibition	0%
CN([C@@H]1CCc2c(CC(=O)O)c3cc(S(C)(=O)=O)ccc3n2C1)S(=O)(=O)c1ccc(F)cc1	cell-free assay	–	competition with immobilised ligand	–	1 µM	remaining binding	92%
N#CCCc1ccc2c(c1)-c1[nH]c3ccc([N+](=O)[O-])cc3c1CC(=O)N2	cell-free assay	–	–	–	0.5 µM	remaining signal	37.9%
Cc1ccc(C(=O)Nc2ccc(CN3CCN(C)CC3)c(C(F)(F)F)c2)cc1C#Cc1cnc2cccnn12	enzyme activity	–	–	–	23.5 nM	remaining activity	100%
